Measured values published in ChEMBL document CHEMBL1142148, “Antibiotic susceptibility profile of bifidobacteria as affected by oxgall, acid, and hydrogen peroxide stress” (2007).

Tests used:
Bifidobacterium animalis [1] = experiment: Antimicrobial activity against Bifidobacterium animalis ATCC 27536; format: functional
Summary of the method: (§1)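 Broth microdilution in MRS plus 0.05% L-cysteine-HCl. Mid-log culture adjusted to OD650 0.1, giving about 2.5 × 10^4 to 5.0 × 10^4 CFU/well, then added to twofold serial dilutions of agent. Plates incubated anaerobically at 37°C for 18 h and read at OD650. MIC is the lowest concentration matching the uninoculated blank OD, taken as the median of four repeats.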

Bifidobacterium bifidum [2] = experiment: Antimicrobial activity against Bifidobacterium bifidum R0071; format: functional; summary of the method: as §1
Bifidobacterium bifidum [3] = experiment: Antimicrobial activity against Bifidobacterium bifidum ATCC 15696; format: functional; summary of the method: as §1
Bifidobacterium bifidum [4] = experiment: Antimicrobial activity against Bifidobacterium bifidum BB12; format: functional; summary of the method: as §1
Bifidobacterium breve [5] = experiment: Antimicrobial activity against Bifidobacterium breve ATCC 15700; format: functional; summary of the method: as §1
[6] = Antimicrobial activity against Bifidobacterium infantis ATCC 15697; format: functional, Bifidobacterium longum subsp. infantis; conditions: Bifidobacterium longum; summary of the method: as §1
Bifidobacterium longum [7] = experiment: Antimicrobial activity against Bifidobacterium longum ATCC 15708; format: functional; summary of the method: as §1
Bifidobacterium longum [8] = experiment: Antimicrobial activity against Bifidobacterium longum R0175; format: functional; summary of the method: as §1
Bifidobacterium longum [9] = experiment: Antimicrobial activity against Bifidobacterium longum P/N 601377; format: functional; summary of the method: as §1
[10] = tested on: Bifidobacterium pseudolongum; experiment: Antimicrobial activity against Bifidobacterium pseudolongum ATCC 25562; format: functional; summary of the method: as §1
[11] = tested on: Bifidobacterium thermophilum; experiment: Antimicrobial activity against Bifidobacterium thermophilum ATCC 25866; format: functional; summary of the method: as §1
Bifidobacterium breve [12] = experiment: Antimicrobial activity against Bifidobacterium breve R0070; format: functional; summary of the method: as §1
Bifidobacterium animalis [13] = experiment: Antimicrobial activity against 60 min 1 M HCl-stressed Bifidobacterium animalis ATCC 27536 after 18 hrs; format: functional
Summary of the method: (§2)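 Mid-log MRS culture pelleted and resuspended in MRS broth brought to pH 2.0 with 1 M HCl, held anaerobically at 37°C for 60 min, then subcultured in MRS (pH 6.5) for 24 h anaerobically before MIC testing by broth microdilution (as for unstressed cells). Table footnote gives 18 h anaerobic regrowth after the stress. MIC is the median of four repetitions.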

Bifidobacterium bifidum [14] = experiment: Antimicrobial activity against 60 min 1 M HCl-stressed Bifidobacterium bifidum R0071 after 18 hrs; format: functional; summary of the method: as §2
Bifidobacterium bifidum [15] = experiment: Antimicrobial activity against 60 min 1 M HCl-stressed Bifidobacterium bifidum BB12 after 18 hrs; format: functional; summary of the method: as §2
Bifidobacterium breve [16] = experiment: Antimicrobial activity against 60 min 1 M HCl-stressed Bifidobacterium breve ATCC 15700 after 18 hrs; format: functional; summary of the method: as §2
Bifidobacterium breve [17] = experiment: Antimicrobial activity against 60 min 1 M HCl-stressed Bifidobacterium breve R0070 after 18 hrs; format: functional; summary of the method: as §2
[18] = Antimicrobial activity against 60 min 1 M HCl-stressed Bifidobacterium infantis ATCC 15697 after 18 hrs; format: functional, Bifidobacterium longum subsp. infantis; conditions: Bifidobacterium longum; summary of the method: as §2
Bifidobacterium longum [19] = experiment: Antimicrobial activity against 60 min 1 M HCl-stressed Bifidobacterium longum ATCC 15707 after 18 hrs; format: functional; summary of the method: as §2
Bifidobacterium longum [20] = experiment: Antimicrobial activity against 60 min 1 M HCl-stressed Bifidobacterium longum R0175 after 18 hrs; format: functional; summary of the method: as §2
Bifidobacterium longum [21] = experiment: Antimicrobial activity against 60 min 1 M HCl-stressed Bifidobacterium longum P/N 601377 after 18 hrs; format: functional; summary of the method: as §2
[22] = tested on: Bifidobacterium pseudolongum; experiment: Antimicrobial activity against 60 min 1 M HCl-stressed Bifidobacterium pseudolongum ATCC 25562 after 18 hrs; format: functional; summary of the method: as §2
[23] = tested on: Bifidobacterium thermophilum; experiment: Antimicrobial activity against 60 min 1 M HCl-stressed Bifidobacterium thermophilum ATCC 25866 after 18 hrs; format: functional; summary of the method: as §2
Bifidobacterium animalis [24] = experiment: Antimicrobial activity against 90 mins oxgall-stressed Bifidobacterium animalis ATCC 27536 after 18 hrs; format: functional
Summary of the method: (§3)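 Cells pelleted from mid-log MRS culture and resuspended in MRS (initial pH 6.5) with 0.3% (wt/vol) oxgall for 90 min anaerobically at 37°C. They were then regrown in MRS pH 6.5 for 24 h (footnote: 18 h) anaerobically and tested for MIC by the same broth microdilution assay. Median of four repetitions.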

Bifidobacterium bifidum [25] = experiment: Antimicrobial activity against 90 mins oxgall-stressed Bifidobacterium bifidum R0071 after 18 hrs; format: functional; summary of the method: as §3
Bifidobacterium bifidum [26] = experiment: Antimicrobial activity against 90 mins oxgall-stressed Bifidobacterium bifidum ATCC 15696 after 18 hrs; format: functional; summary of the method: as §3
Bifidobacterium bifidum [27] = experiment: Antimicrobial activity against 90 mins oxgall-stressed Bifidobacterium bifidum BB12 after 18 hrs; format: functional; summary of the method: as §3
Bifidobacterium breve [28] = experiment: Antimicrobial activity against 90 mins oxgall-stressed Bifidobacterium breve ATCC 15700 after 18 hrs; format: functional; summary of the method: as §3
Bifidobacterium breve [29] = experiment: Antimicrobial activity against 90 mins oxgall-stressed Bifidobacterium breve R0070 after 18 hrs; format: functional; summary of the method: as §3
[30] = Antimicrobial activity against 90 mins oxgall-stressed Bifidobacterium infantis ATCC 15697 after 18 hrs; format: functional, Bifidobacterium longum subsp. infantis; conditions: Bifidobacterium longum; summary of the method: as §3
Bifidobacterium longum [31] = experiment: Antimicrobial activity against 90 mins oxgall-stressed Bifidobacterium longum ATCC 15707 after 18 hrs; format: functional; summary of the method: as §3
Bifidobacterium longum [32] = experiment: Antimicrobial activity against 90 mins oxgall-stressed Bifidobacterium longum ATCC 15708 after 18 hrs; format: functional; summary of the method: as §3
Bifidobacterium longum [33] = experiment: Antimicrobial activity against Bifidobacterium longum ATCC 15707; format: functional; summary of the method: as §1
Bifidobacterium longum [34] = experiment: Antimicrobial activity against 90 mins oxgall-stressed Bifidobacterium longum R0175 after 18 hrs; format: functional; summary of the method: as §3
Bifidobacterium longum [35] = experiment: Antimicrobial activity against 90 mins oxgall-stressed Bifidobacterium longum P/N 601377 after 18 hrs; format: functional; summary of the method: as §3
[36] = tested on: Bifidobacterium pseudolongum; experiment: Antimicrobial activity against 90 mins oxgall-stressed Bifidobacterium pseudolongum ATCC 25562 after 18 hrs; format: functional; summary of the method: as §3
[37] = tested on: Bifidobacterium thermophilum; experiment: Antimicrobial activity against 90 mins oxgall-stressed Bifidobacterium thermophilum ATCC 25866 after 18 hrs; format: functional; summary of the method: as §3
Bifidobacterium animalis [38] = experiment: Antimicrobial activity against 90 mins hydrogen peroxide-stressed Bifidobacterium animalis ATCC 27536 after 18 hrs; format: functional
Summary of the method: (§4)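 Stress applied for 90 min at 37°C under anaerobic conditions, using MRS (initial pH 6.5) containing H2O2 at each strain's own inhibitory concentration. The H2O2 level was set beforehand by microplate tolerance testing. Challenged cells were regrown in MRS for 24 h (footnote: 18 h) before MIC testing by broth microdilution. Median of four repetitions.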

Bifidobacterium bifidum [39] = experiment: Antimicrobial activity against 90 mins hydrogen peroxide-stressed Bifidobacterium bifidum R0071 after 18 hrs; format: functional; summary of the method: as §4
Bifidobacterium bifidum [40] = experiment: Antimicrobial activity against 90 mins hydrogen peroxide-stressed Bifidobacterium bifidum BB12 after 18 hrs; format: functional; summary of the method: as §4
Bifidobacterium breve [41] = experiment: Antimicrobial activity against 90 mins hydrogen peroxide-stressed Bifidobacterium breve ATCC 15700 after 18 hrs; format: functional; summary of the method: as §4
Bifidobacterium breve [42] = experiment: Antimicrobial activity against 90 mins hydrogen peroxide-stressed Bifidobacterium breve R0070 after 18 hrs; format: functional; summary of the method: as §4
Bifidobacterium longum [43] = experiment: Antimicrobial activity against 90 mins hydrogen peroxide-stressed Bifidobacterium longum ATCC 15707 after 18 hrs; format: functional; summary of the method: as §4
Bifidobacterium longum [44] = experiment: Antimicrobial activity against 90 mins hydrogen peroxide-stressed Bifidobacterium longum ATCC 15708 after 18 hrs; format: functional; summary of the method: as §4
Bifidobacterium longum [45] = experiment: Antimicrobial activity against 90 mins hydrogen peroxide-stressed Bifidobacterium longum R0175 after 18 hrs; format: functional; summary of the method: as §4
Bifidobacterium longum [46] = experiment: Antimicrobial activity against 90 mins hydrogen peroxide-stressed Bifidobacterium longum P/N 601377 after 18 hrs; format: functional; summary of the method: as §4
[47] = tested on: Bifidobacterium thermophilum; experiment: Antimicrobial activity against 90 mins hydrogen peroxide-stressed Bifidobacterium thermophilum ATCC 25866 after 18 hrs; format: functional; summary of the method: as §4

Measured: MIC

NC[C@@H]1O[C@H](O[C@H]2[C@@H](O)[C@H](O[C@@H]3[C@@H](O)[C@H](N)C[C@H](N)[C@H]3O[C@H]3O[C@H](CO)[C@@H](O)[C@H](O)[C@H]3N)O[C@@H]2CO)[C@H](N)[C@@H](O)[C@@H]1O [PAROMOMYCIN]
500 µg/mL: Bifidobacterium animalis [13] | Bifidobacterium longum [19] | [23] | Bifidobacterium bifidum [26] | [30] | Bifidobacterium longum [32] | [36] | Bifidobacterium animalis [38] | Bifidobacterium bifidum [40] | Bifidobacterium breve [41] | Bifidobacterium longum [43] | [47]
62.5 µg/mL: Bifidobacterium longum [35]
125 µg/mL: Bifidobacterium bifidum [15] | Bifidobacterium breve [16] | Bifidobacterium animalis [24] | Bifidobacterium bifidum [25] | Bifidobacterium breve [29] | Bifidobacterium longum [31] | Bifidobacterium longum [34] | Bifidobacterium bifidum [39] | Bifidobacterium longum [46]
250 µg/mL: all other assays above
